Values belong to the compound of their own block, whether it stands above or below them.
How the values were obtained:
Substance-P receptor [1] = molecular target: T1, Substance-P receptor (Homo sapiens, UniProt P25103); assay: Antagonist activity at NK1 receptor (unknown origin)
Substance-P receptor [2] = molecular target: T1, Substance-P receptor; assay: Displacement of [3H]SP from human recombinant NK1 receptor expressed in CHO cells after 40 mins by scintillation counting analysis; type: cell-based
Summary of the method: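 Membranes from hNK1-CHO cells (8 µg protein) with [3H]-SP 0.5 nM in HEPES pH 7.4, 3 mM MnCl2, 0.02% BSA. Compound 1 pM–1 µM final, 40 min at room temperature. Nonspecific binding with 1 µM SP. Filtration through PEI-soaked GF/B filters, scintillation counting. IC50 fitted with slope fixed at unity, converted to Ki by Cheng-Prusoff; duplicates.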

[3] = Half life in dog at 0.5 mg/kg, iv and 1 mg/kg, po; type: ADME, organism-based, Canis lupus familiaris; conditions: in vivo
Summary of the method: (§1)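 Rat and dog pharmacokinetics derived from plasma concentrations after 0.5 mg/kg i.v. and 1 mg/kg oral dosing.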

[4] = Ratio of drug uptake in brain to plasma in rat at 1 mg/kg, iv after 5 mins; type: ADME, organism-based; design: dose 1 mg/kg, route intravenous; conditions: read-out: BPR
Summary of the method: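 Rat brain and plasma levels measured 5 min after 1 mg/kg i.v. dose; brain/plasma ratio calculated.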

Substance-P receptor [5] = molecular target: T1, Substance-P receptor; conditions: CHO
[6] = Half life in rat at 0.5 mg/kg, iv and 1 mg/kg, po; type: ADME, organism-based; conditions: in vivo; summary of the method: as §1
[7] = Plasma clearance in rat at 0.5 mg/kg, iv and 1 mg/kg, po; type: ADME, organism-based; summary of the method: as §1
[8] = Volume of distribution at steady state in dog at 0.5 mg/kg, iv and 1 mg/kg, po; type: ADME, organism-based, Canis lupus familiaris; conditions: in vivo, read-out: Vdss; summary of the method: as §1
[9] = Volume of distribution at steady state in rat at 0.5 mg/kg, iv and 1 mg/kg, po; type: ADME, organism-based; conditions: in vivo, read-out: Vdss; summary of the method: as §1
[10] = Oral bioavailability in rat at 1 mg/kg; type: ADME, organism-based; conditions: in vivo; summary of the method: as §1
[11] = Oral bioavailability in dog at 1 mg/kg; type: ADME, organism-based, Canis lupus familiaris; conditions: in vivo; summary of the method: as §1
[12] = Plasma clearance in dog at 0.5 mg/kg, iv and 1 mg/kg, po; type: ADME, organism-based, Canis lupus familiaris; summary of the method: as §1
[13] = Displacement of [3H]GR205171 from marmoset cerebral striatum NK1 receptor after 60 mins by scintillation counting analysis; design: species or system Callithrix jacchus
Summary of the method: (§2)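 Brain membranes used: gerbil cortex/striatum (0.055 mg protein) or marmoset striatum (0.080 mg). Radioligand [3H]-GR205171 0.2 nM, compound 1 pM–1 µM final, in HEPES pH 7.4, MnCl2, BSA plus protease inhibitors. Incubation 60 min at room temperature; nonspecific binding with 1 µM GR205171. Filtration on GF/C, scintillation counting; LIGAND fit, duplicates.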

Meriones unguiculatus [14] = assay: Antidepressant activity in po dosed Mongolian gerbil assessed as increase in social interaction time after 1 hr; type: functional, organism-based
Meriones unguiculatus [15] = assay: Inhibition of GR73632-induced tapping behavior in po dosed Mongolian gerbil foot tapping model administered 1 to 24 hrs prior to GR73632 challenge; type: functional, organism-based
Summary of the method: (§3)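 Male gerbils (50–70 g) dosed orally (10 ml/kg) in 0.5% methocel with 5% DMSO, 1, 4, 8 or 24 h before icv GR73632 (3 pmol/5 µl) given under brief isoflurane. Hind foot tapping timed for 3 min; ≥7 animals per treatment.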

Meriones unguiculatus [16] = assay: Ex vivo NK1 receptor occupancy in Mongolian gerbil striatum assessed as inhibition of [3H]-GR205171 binding at 0.1 mg/kg, po by autoradiography; type: functional
Summary of the method: (§4)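 Gerbils dosed orally (0.1–1 mg/kg) 1 h before, killed after social interaction testing. Unwashed 12 µm coronal sections incubated 10 min with 0.3 nM [3H]-GR205171; nonspecific binding with 100 nM GR205171. Imaging-plate exposure 10 days. Occupancy = 100% minus specific binding ratio treated/vehicle in striatum; 3 animals per group.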

Meriones unguiculatus [17] = assay: Antidepressant activity in Mongolian gerbil assessed as increase in social interaction time at 1 mg/kg, po after 1 hr (reference value: 21.2 +/- 2.9 secs); type: functional
Callithrix jacchus [18] = assay: Anxiolytic activity in marmoset human threat test model assessed as reduction in number of postures at 10 mg/kg, po preincubated for 1 hr followed by compound wash out for 3 days relative to vehicle-treated control; type: functional; design: scale not given: the % may be the effect or the level left
Summary of the method: (§5)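 Marmosets, both sexes, >2 years, 300–500 g, preselected for ≥10 postures in 2 min. Oral dosing 0.3–10 mg/kg (1 ml/kg) in 0.5% methocel with 1% DMSO, 1 h before a human-observer threat test. Blind random crossover, ≥3 day washout, 4–7 animals. Postures counted; paired t-test against matched vehicle.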

Meriones unguiculatus [19] = assay: Antidepressant activity in Mongolian gerbil assessed as increase in social interaction time at 0.1 mg/kg, po after 1 hr (reference value: 21.2 +/- 2.9 secs); type: functional
[20] = molecular target: Sigma non-opioid intracellular receptor 1 (Homo sapiens, UniProt Q99720); assay: Inhibition of sigma1 receptor (unknown origin)
Chain of Sigma non-opioid intracellular receptor 1 (Q99720 whole entry): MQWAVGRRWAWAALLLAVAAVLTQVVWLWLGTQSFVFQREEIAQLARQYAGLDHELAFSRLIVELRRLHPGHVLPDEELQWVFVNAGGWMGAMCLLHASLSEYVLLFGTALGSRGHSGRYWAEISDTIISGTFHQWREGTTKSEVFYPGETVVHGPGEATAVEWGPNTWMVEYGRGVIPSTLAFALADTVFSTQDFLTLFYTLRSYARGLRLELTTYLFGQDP

Meriones unguiculatus [21] = assay: Inhibition of GR73632-induced tapping behavior in po dosed Mongolian gerbil foot tapping model administered 8 hrs prior to GR73632 challenge; type: functional; conditions: read-out: ID50 (the source's name); summary of the method: as §3
Meriones unguiculatus [22] = assay: Antidepressant activity in Mongolian gerbil assessed as increase in social interaction time at 0.3 mg/kg, po after 1 hr (reference value: 21.2 +/- 2.9 secs); type: functional
Meriones unguiculatus [23] = assay: Toxicity in Mongolian gerbil assessed as locomotor activity at 0.1 to 1 mg/kg, po after 1 hr; type: organism-based; design: dose 0.1-1 mg/kg, route oral; conditions: in vivo
[24] = Ratio of drug uptake in brain to plasma in Mongolian gerbil at 1 mg/kg, po; type: ADME, organism-based, Meriones unguiculatus; design: dose 1 mg/kg, route oral
Summary of the method: (§6)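 Gerbils given 1 mg/kg orally; total brain concentration and brain/plasma ratio determined.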

Substance-P receptor [25] = molecular target: Substance-P receptor (Meriones unguiculatus, UniProt Q5DUB1); assay: Displacement of [3H]GR205171 from Mongolian gerbil brain NK1 receptor after 60 mins by scintillation counting analysis; summary of the method: as §2
Chain of Substance-P receptor (Meriones unguiculatus, UniProt Q5DUB1) (Q5DUB1 whole entry): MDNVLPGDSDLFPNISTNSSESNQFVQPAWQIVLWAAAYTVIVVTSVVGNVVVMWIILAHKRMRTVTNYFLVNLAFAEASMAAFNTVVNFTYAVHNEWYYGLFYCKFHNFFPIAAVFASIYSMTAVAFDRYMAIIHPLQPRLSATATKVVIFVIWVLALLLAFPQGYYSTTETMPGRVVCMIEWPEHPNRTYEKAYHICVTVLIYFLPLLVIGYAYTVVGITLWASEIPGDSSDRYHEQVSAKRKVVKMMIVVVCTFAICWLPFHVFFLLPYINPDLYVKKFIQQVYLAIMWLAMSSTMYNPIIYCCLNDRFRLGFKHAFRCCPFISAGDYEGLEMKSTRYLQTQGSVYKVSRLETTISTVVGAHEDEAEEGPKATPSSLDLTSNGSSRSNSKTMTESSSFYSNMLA

Meriones unguiculatus [26] = assay: Inhibition of GR73632-induced tapping behavior in po dosed Mongolian gerbil foot tapping model administered 24 hrs prior to GR73632 challenge; type: functional; conditions: read-out: ID50 (the source's name); summary of the method: as §3
Meriones unguiculatus [27] = assay: Inhibition of GR73632-induced tapping behavior in po dosed Mongolian gerbil foot tapping model administered 1 hr prior to GR73632 challenge; type: functional; conditions: read-out: ID50 (the source's name); summary of the method: as §3
[28] = Inhibition of sodium channel site2 (unknown origin); design: species or system Homo sapiens
Callithrix jacchus [29] = assay: Anxiolytic activity in po dosed marmoset human threat test model assessed as reduction in number of postures preincubated for 1 hr followed by compound wash out for 3 days; type: functional, organism-based; summary of the method: as §5
[30] = Drug uptake in Mongolian gerbil brain at 1 mg/kg, po; type: ADME, organism-based, Meriones unguiculatus; design: dose 1 mg/kg, route oral; conditions: in vivo; summary of the method: as §6
Meriones unguiculatus [31] = assay: Ex vivo NK1 receptor occupancy in Mongolian gerbil striatum assessed as inhibition of [3H]-GR205171 binding at 1 mg/kg, po by autoradiography; type: functional; summary of the method: as §4
Meriones unguiculatus [32] = assay: Inhibition of GR73632-induced tapping behavior in sc dosed Mongolian gerbil foot tapping model administered 1 hr prior to GR73632 challenge; type: functional; conditions: read-out: ID50
Callithrix jacchus [33] = assay: Anxiolytic activity in marmoset human threat test model assessed as reduction in number of postures at 3 mg/kg, po preincubated for 1 hr followed by compound wash out for 3 days relative to vehicle-treated control; type: functional; design: scale not given: the % may be the effect or the level left; summary of the method: as §5
Meriones unguiculatus [34] = assay: Ex vivo NK1 receptor occupancy in Mongolian gerbil striatum assessed as inhibition of [3H]-GR205171 binding at 0.3 mg/kg, po by autoradiography; type: functional; summary of the method: as §4
Meriones unguiculatus [35] = assay: Inhibition of GR73632-induced tapping behavior in po dosed Mongolian gerbil foot tapping model administered 4 hrs prior to GR73632 challenge; type: functional; conditions: read-out: ID50 (the source's name); summary of the method: as §3
Callithrix jacchus [36] = assay: Anxiolytic activity in marmoset human threat test model assessed as reduction in number of postures at 0.3 mg/kg, po preincubated for 1 hr followed by compound wash out for 3 days relative to vehicle-treated control; type: functional; design: scale not given: the % may be the effect or the level left; summary of the method: as §5
[37] = molecular target: Platelet-activating factor receptor (Homo sapiens, UniProt P25105); assay: Inhibition of platelet activating factor receptor (unknown origin)
Chain of Platelet-activating factor receptor (P25105 whole entry): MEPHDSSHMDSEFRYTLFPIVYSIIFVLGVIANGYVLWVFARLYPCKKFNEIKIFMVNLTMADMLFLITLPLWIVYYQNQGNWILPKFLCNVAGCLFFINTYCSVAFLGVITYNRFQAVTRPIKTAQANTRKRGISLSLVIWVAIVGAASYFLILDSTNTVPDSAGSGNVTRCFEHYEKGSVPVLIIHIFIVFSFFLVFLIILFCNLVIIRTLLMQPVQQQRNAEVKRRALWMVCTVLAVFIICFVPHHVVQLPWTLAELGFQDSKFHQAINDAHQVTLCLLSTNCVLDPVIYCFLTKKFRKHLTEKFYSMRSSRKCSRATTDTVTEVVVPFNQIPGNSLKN

Callithrix jacchus [38] = assay: Anxiolytic activity in marmoset human threat test model assessed as reduction in number of postures at 1 mg/kg, po preincubated for 1 hr followed by compound wash out for 3 days relative to vehicle-treated control; type: functional; design: scale not given: the % may be the effect or the level left; summary of the method: as §5
[39] = Inhibition of sigma2 receptor (unknown origin); design: species or system Homo sapiens

T1 sequence (P25103 whole entry): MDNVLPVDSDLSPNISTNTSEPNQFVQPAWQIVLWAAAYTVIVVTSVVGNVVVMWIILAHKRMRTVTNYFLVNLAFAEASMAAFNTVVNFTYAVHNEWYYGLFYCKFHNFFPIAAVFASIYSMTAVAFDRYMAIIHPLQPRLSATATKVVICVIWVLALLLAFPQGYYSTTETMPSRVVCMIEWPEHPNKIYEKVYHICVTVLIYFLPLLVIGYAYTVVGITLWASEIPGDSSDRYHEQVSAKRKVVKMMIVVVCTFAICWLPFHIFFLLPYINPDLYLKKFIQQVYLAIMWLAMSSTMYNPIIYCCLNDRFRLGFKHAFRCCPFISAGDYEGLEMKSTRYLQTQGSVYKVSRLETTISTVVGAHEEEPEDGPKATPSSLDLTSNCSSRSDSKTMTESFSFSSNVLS

SMILES: COc1ccccc1CN1CN2CCCC1C2c1ccccc1 (configuration not stated)
IC50 (Substance-P receptor [1]): 0.61 nM

SMILES: Cc1cc(F)ccc1[C@H]1C[C@H](N2CCN3C(=O)CC[C@@H]3C2)CCN1C(=O)N(C)[C@H](C)c1cc(C(F)(F)F)cc(C(F)(F)F)c1
Ki (Substance-P receptor [2]): 0.138 nM

SMILES: COc1ccc(-n2cnnn2)cc1CN[C@H]1CCCN[C@H]1c1ccccc1
IC50 (Substance-P receptor [1]): 0.04 nM

SMILES: CC(=O)N1CCN([C@H]2CCN(C(=O)N(C)[C@H](C)c3cc(C(F)(F)F)cc(C(F)(F)F)c3)[C@@H](c3ccc(F)cc3C)C2)CC1 [CASOPITANT]
clearance [7]: 37 mL/min/kg
Vd [9]: 3.2 L/kg
bioavailability [11]: 34%

SMILES: Cc1ccccc1-c1cc(N2CCN(C)CC2)ncc1N(C)C(=O)C(C)(C)c1cc(C(F)(F)F)cc(C(F)(F)F)c1 [NETUPITANT]
IC50 (Substance-P receptor [1]): 0.95 nM

Second part, led by results:

Ki (Substance-P receptor [2]): 0.2 nM
SMILES: Cc1cc(F)ccc1[C@H]1C[C@@H](N2CCN3C(=O)CC[C@@H]3C2)CCN1C(=O)N(C)[C@H](C)c1cc(C(F)(F)F)cc(C(F)(F)F)c1

half-life [3]: 5.1 h
Ki (Substance-P receptor [2]): 0.0646 nM
Kp at 5 min [4]: 0.9
pKb (Substance-P receptor [5]): 10.5
half-life [6]: 2.8 h
clearance [7]: 25 mL/min/kg
Vd [8]: 2 L/kg
Vd [9]: 3.4 L/kg
bioavailability [10]: 19%
bioavailability [11]: 28%
clearance [12]: 11 mL/min/kg
SMILES: Cc1cc(F)ccc1[C@H]1C[C@H](N2CCN3C(=O)CC[C@H]3C2)CCN1C(=O)N(C)[C@H](C)c1cc(C(F)(F)F)cc(C(F)(F)F)c1

pKi [13]: 10.4
half-life [3]: 6.1 h
Ki (Substance-P receptor [2]): 0.0631 nM
Kp at 5 min [4]: 1.2
pKb (Substance-P receptor [5]): 10.3
Ki [20]: 940 nM
half-life [6]: 2.3 h
clearance [7]: 29 mL/min/kg
Vd [8]: 2 L/kg
Kp [24]: 1.2
Ki (Substance-P receptor [25]): 0.0316 nM
Vd [9]: 3.7 L/kg
Ki [28]: 4540 nM
Drug uptake [30]: 91 ng/g
bioavailability [10]: 17%
bioavailability [11]: 55%
Ki [37]: 2270 nM
Ki [39]: 3260 nM
clearance [12]: 6 mL/min/kg
SMILES: Cc1cc(F)ccc1[C@H]1C[C@@H](N2CCN3C(=O)CC[C@H]3C2)CCN1C(=O)N(C)[C@H](C)c1cc(C(F)(F)F)cc(C(F)(F)F)c1 [ORVEPITANT]
Activity (Meriones unguiculatus [14]): Dose-dependent effect
Activity (Meriones unguiculatus [15]): Dose-dependent effect
Occ (Meriones unguiculatus [16]): 47.8%
Time (Meriones unguiculatus [17]): 33.1 s
Activity (Callithrix jacchus [18]): 46.4%
Time (Meriones unguiculatus [19]): 22.1 s
ED50 (Meriones unguiculatus [21]): 0.09 mg/kg
Time (Meriones unguiculatus [22]): 27.3 s
Activity (Meriones unguiculatus [23]): Non-toxic
ED50 (Meriones unguiculatus [26]): 3.36 mg/kg
ED50 (Meriones unguiculatus [27]): 0.11 mg/kg
Activity (Callithrix jacchus [29]): Dose-dependent effect
Occ (Meriones unguiculatus [31]): 95.2%
ED50 (Meriones unguiculatus [32]): 0.07 mg/kg
Activity (Callithrix jacchus [33]): 36.6%
Occ (Meriones unguiculatus [34]): 74.6%
ED50 (Meriones unguiculatus [35]): 0.09 mg/kg
Activity (Callithrix jacchus [36]): 11.8%
Activity (Callithrix jacchus [38]): 34.9%

Reference: ChEMBL document CHEMBL2440072, “Identification, biological characterization and pharmacophoric analysis of a new potent and selective NK1 receptor antagonist clinical candidate” (Bioorg Med Chem, 2013)
